In ChEMBL document CHEMBL1147229, “Isolation and characterization of new epothilone analogues from recombinant Myxococcus xanthus fermentations” (J Nat Prod, 2003) one finds IC50 data, which are given here for five compounds.

Each structure is given as a SMILES string. Some results are limits rather than exact numbers.

Common to all, as to assay type: functional, cell-based
Assay [1] deals with MCF7. Nature of the assay: Cytotoxicity against human MCF7 cells after 3 days by SRB assay. The conditions noted are these: MCF7, 72 h. The method in brief:
(§1)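 Cells kept in RPMI-1640 with 2 mM L-glutamine, 25 mM HEPES and 10% FBS at 37 °C, 5% CO2. Seeding per well: MCF-7 5000, NCI/ADR 7500, NCI-H460 5000, SF-268 7500; 24 h adherence. Compound at 0.001 to 1000 nM, triplicate wells, 3 days. TCA fixation 1 h at 4 °C, 0.2% SRB 20 min, bound dye extracted in 10 mM Tris, absorbance at 515 nm.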
In general terms: The SRB assay estimates cell density from bound dye.

Assay [2] is described as follows: Cytotoxicity against human NCI/ADR cells after 3 days by SRB assay. The conditions noted are these: NCI/ADR-RES, 72 h. The procedure, abridged: as §1
Assay [3] has as its system SF-268. Nature of the assay: Cytotoxicity against human SF268 cells after 3 days by SRB assay. The conditions noted are these: SF-268, 72 h. The procedure, abridged:
as §1

Assay [4] relates to NCI-H460. Nature of the assay: Cytotoxicity against human NCI-H460 cells after 3 days by SRB assay. Particulars: NCI-H460, 72 h. The procedure, abridged:
as §1

Usually IC50 stands for the concentration needed to halve the response being measured. High values mean weaker potency in that assay, low ones greater potency in that assay.

Consider `C/C1=C/C[C@@H](/C(C)=C/c2csc(C)n2)OC(=O)C[C@H](O)C(C)(C)C(=O)[C@H](C)[C@@H](O)[C@@H](C)CCC1` [EPOTHILONE D], for which the IC50 in assay [1] came to 0.016 µM; in assay [2] it was 0.044 µM; in assay [3], 0.018 µM; in assay [4] it was 0.03 µM.
The like results for `C/C(=C\c1csc(C)n1)[C@@H]1C/C=C\CCC[C@H](C)[C@H](O)[C@@H](C)C(=O)C(C)(C)[C@@H](O)CC(=O)O1` [EPOTHILONE C] were, in that order, 0.097 µM, 0.31 µM, 0.34 µM and 0.28 µM.
In the case of `CC1=C/C[C@@H](/C(C)=C/c2csc(C)n2)OC(=O)C[C@H](O)C(C)(C)C(=O)[C@H](C)[C@@H](O)[C@@H](C)C\C=C\1`, the IC50 in assay [1] came out at 0.047 µM; in assay [2], 0.25 µM; in assay [3] it was 0.092 µM; in assay [4], 0.047 µM.
For the compound `CC1=C/C[C@@H](/C(C)=C/c2csc(C)n2)OC(=O)C[C@H](O)C(C)C(=O)[C@H](C)[C@@H](O)[C@@H](C)C\C=C\1` (stereo not given in full), the IC50 in assay [1] is 0.25 µM; in assay [2] it was 0.395 µM; in assay [3], 0.39 µM; in assay [4], 0.345 µM.
As for `C/C1=C/C[C@@H](/C(C)=C/c2csc(C)n2)OC(=O)C[C@H](O)C(C)(C)C(=O)[C@H](C)[C@@H](O)[C@@H](C)C(=O)CC1`, the half-maximal inhibitory concentration (IC50) in assay [1] is 0.5 µM; in assay [2], more than 1 µM; in assay [3] it was more than 1 µM; in assay [4] it was more than 1 µM.
